From PubChem BioAssay
This is a sample that favours compounds with a hit; in the whole collection about 4.9% have one here.
NF-kB expr up: compounds increasing NF-kB expression in human neuronal cells. AID 1239. NF-kB reporter expression; active compounds read high. fold change at 12.5 µM. 1.6% of 190,000 active; in the data active = fold change above about 3.3
STAT3 blocker: reduces IL-6 driven STAT3 reporter signal. AID 862. U3A cells, IL-6 STAT3-luciferase reporter, luminescence; host cell line lacks STAT1. inhibition, % at 5.5 µM. 0.89% of 190,000 active;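 active = inhibition above the mean inhibition across all screened compounds plus 3 SD, cut at about 44% in these data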;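 also: 0% = DMSO only wells and 100% = 100 µM nifuroxazide control wells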
STAT1 act-1: activators of IFN-gamma induced STAT1 signaling. NIH 3T3 STAT1-luciferase reporter, luminescence; 100% = IFN-gamma alone, no compound. activation (% of control), % at 5.5 µM. 2.6% of 200,000 active;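 active = activation above the screen-wide mean activation plus 3 SD, cut at about 130% in these data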;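 also: raw ratio to IFN-gamma control signal so 100% means no change and 0% no light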
STAT1 inh: reduces IFN-gamma driven STAT1 reporter signal. NIH 3T3 STAT1-luciferase reporter, luminescence. inhibition, % at 5.5 µM. 0.35% of 200,000 active. AID 920;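 active = inhibition above a set limit, the mean inhibition across all tested compounds plus 3 SD, cut at about 34% in these data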;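 also: 0% = IFN-gamma with DMSO and 100% = IFN-gamma with 300 µM nifuroxazide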
STAT3 act-1: STAT3 signaling activation. activation (% of control), % at 5.6 µM. U3A cells, IL-6 STAT3-luciferase reporter, luminescence; 100% = signal with IL-6 EC80 alone. 0.91% of 190,000 active;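 active = activation above the screen-wide mean of compound activation plus 3 SD, cut at about 130% in these data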;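 also: 0% = background luminescence of wells with medium and substrate only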
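Assay system – human STAT1-deficient U3A cells with stable STAT3-luciferase reporter · Also added – IL-6 (33 ng/mL) · Schedule – compound 1 h, then IL-6 6 h at 37 °C · Technique – reporter luminescence signal · Evaluation – % activation versus median of IL-6-stimulated wells · Benchmarks – IL-6-only wells as 100% reference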
APP 5'UTR act: APP 5'UTR luciferase reporter activation; SH-SY5Y APP 5'UTR luciferase reporter, luminescence; zero percent = DMSO vehicle wells; activation, % at 2 µM; 1% of 190,000 active; AID 1276;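 active = activation above a set limit, based on mean plus 3 SD of controls, cut at about 140% in these data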
STAT3 act-2: STAT3 activation, confirmation assay | potentiation (% of control), % at 5.7 µM | 64% of 1,200 active | shares compounds with STAT3 act-1 | U3A STAT3-luciferase reporter, IL-6 potentiation, luminescence; U3A cells lack STAT1; 100 means same as IL-6 alone;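 active = percent activation of the STAT3 luciferase reporter above a set limit taken from the earlier primary screen, cut at about 130% in these data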;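 also: 0% = background signal of medium plus substrate and 100% = median of IL-6 with DMSO wells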
NFkB act STAT3ct: counter-screen for STAT3 activators: NF-kappaB activation; activation (% of control), % at 5.7 µM; shares compounds with STAT3 act-1; 11% of 1,200 active; AID 1309; human cells, NF-kappaB reporter activation; in the data active = activation above about 120%;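 also: reporter induced by TNF-alpha stimulation; 100% = median of stimulated DMSO wells and 0% = no signal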
STAT1 act-2: STAT1 activation in STAT3 activator counter-screen; shares compounds with STAT3 act-1; 13% of 1,200 active; NIH 3T3 STAT1-luciferase reporter, IFN-gamma, luminescence; activation (% of control), % at 5.7 µM;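 active = activation above the solvent-only control well mean plus 3 SD, set per screening run, cut at about 120% in these data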;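 also: 100% = IFN-gamma with DMSO median signal so 100% means no change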
Starred values were filed as active, the others as inactive; nt = not tested or not shown.

SMILES	NF-kB expr up	STAT3 blocker	STAT1 act-1	STAT1 inh	STAT3 act-1	APP 5'UTR act	STAT3 act-2	NFkB act STAT3ct	STAT1 act-2
COc1ccc2nc(N=Nc3c(O)ccc4ccccc34)sc2c1	1.3	-43	89	11	137*	-69	133	103	90
Cc1ccc2nc(C(Cl)(Cl)Cl)nc(N/N=C/c3ccncc3)c2c1	1.1	15	96	2	95	-1	nt	nt	nt
COc1ccccc1OCCCN1C(=O)C(=O)c2cccc(C)c21	1.3	-41	92	7	138*	-14	132	104	97
COC(=O)c1[nH]c2cc(C)ccc2c1NC(=O)CN1CCCc2ccccc21	1.1	-55	106	-7	156*	77	143*	113	137*
Cc1ccc2nc(SCc3nnc(-c4ccccc4Br)o3)[nH]c2c1	3	-45	101	-1	140*	16	124	100	99
CCC(Sc1nnnn1-c1ccccc1)C(=O)Nc1nc2ccccc2s1 (stereo not drawn)	1.4	-64	101	-1	157*	12	155*	112	113
CCN1CCN(c2ncnc3c2cnn3-c2ccccc2)CC1	1.8	14	117	-19	96	34	nt	nt	nt
Cc1ccc2c(c1)CCCN2C(=O)c1cccs1	1.1	-51	94	6	146*	9	132	103	107
Cc1ccc(SCc2cn3cccnc3n2)cc1	1.4	-3	115	-17	106	36	nt	nt	nt
O=C(NN=C1c2ccccc2-c2ccccc21)c1ccccn1	1.1	16	102	-2	91	7	nt	nt	nt
COc1ccc(-c2nc3scc(-c4ccccc4)n3n2)cc1	1.2	-67	89	12	160*	27	144*	103	95
Cc1cccc(Nc2nnc(SC/C(O)=C(\C#N)c3nc4ccccc4[nH]3)s2)c1C	0.61	-63	87	16	148*	-8	145*	103	90
CC1(C)C2C/C(=N\O)C(C)(/[N+]([O-])=C/c3cccc([N+](=O)[O-])c3)CC21 (stereo not drawn)	1.3	8	81	18	98	10	nt	nt	nt
N#CC1=C(Nc2ccc(Br)cc2)CCC1	1.1	13	93	8	93	11	nt	nt	nt
Cc1[nH]c2ccccc2c1C(=O)CN1C(=O)NC2(CC(C)CC(C)(C)C2)C1=O (stereo not drawn)	0.49	1	99	1	99	-1	nt	nt	nt
Nc1[nH]n2c(=O)cc(-c3ccccc3)nc2c1N=Nc1ccc2c(c1)OCO2	1.6	2	98	1	103	-11	nt	nt	nt
COc1cccc(-n2c(SCC(=O)Nc3cc(C)on3)nc3c([nH]c4ccccc43)c2=O)c1	2.1	-48	81	21	144*	-13	135*	100	90
CN(C)c1nc(OCCNC(=O)COc2ccc(Cl)cc2Cl)nc(N(C)C)n1	1.1	-49	96	4	146*	-3	127	98	91
COc1ccccc1C(=O)NNC(=S)NC(=O)c1sc2ccccc2c1Cl	0.92	-19	102	-2	115	6	nt	nt	nt
Cc1nc(-c2coc3cc(OCC(=O)O)ccc3c2=O)cs1	0.84	38	79	23	74	0	nt	nt	nt
COc1ccc(CN2CCN(S(=O)(=O)c3ccc(C)cc3)CC2)cc1Br	1.4	-58	101	-1	144*	-7	137*	108	107
Cn1c(=O)oc2cc(S(=O)(=O)NCCC(=O)N3CCc4ccccc43)ccc21	1.1	-47	101	-2	140*	-9	124	102	99
O=C(Cc1c[nH]c2ccccc12)NCc1ccc2c(c1)OCO2	1.2	-40	111	-12	138*	8	137*	100	99
O=C(Nc1ccccc1N1CCN(C(=O)c2ccccc2)CC1)c1cc2ccccc2o1	0.47	-46	97	4	142*	1	126	101	96
Cc1cc(NC(=O)C(C)C)n(-c2nc3ccccc3s2)n1	1	-40	120	-24	143*	4	163*	116	117
SMILES	NF-kB expr up	STAT3 blocker	STAT1 act-1	STAT1 inh	STAT3 act-1	APP 5'UTR act	STAT3 act-2	NFkB act STAT3ct	STAT1 act-2
c1ccc(C(c2ccccc2)c2noc(CN3CCC(c4ccncc4)CC3)n2)cc1	0.84	-11	95	5	122	-30	nt	nt	nt
Cc1ccn2c(C(=O)N/N=C\c3ccccc3[N+](=O)[O-])c(C)nc2c1	nt	13	113	-14	94	nt	nt	nt	nt
COc1cc2c(cc1NC(=O)C(C)OC(=O)C1CC(=O)N(Cc3ccco3)C1)oc1ccccc12 (stereo not drawn)	1.8	-65	124	-26	154*	51	147*	118	122*
CN(O)/C=C1\C(=O)Nc2ccccc21	1.2	-50	102	-3	142*	-18	115	98	103
Cc1ccc(N2CCC(N3CCN(C4CCCCC4)C(CCO)C3)CC2)cc1 (stereo not drawn)	1.1	-3	100	-2	107	-2	nt	nt	nt
CC(C)Sc1nnc(-c2c[nH]c3ccccc23)n1C	1.9	10	112	-13	99	nt	nt	nt	nt
CSCc1ccc(C(=O)NCc2ccc(C)cc2)cc1	1.2	-12	106	-6	108	-1	nt	nt	nt
COc1cc(C(=O)N/N=C/C2CC=CCC2)cc(OC)c1OC (stereo not drawn)	0.67	-60	110	-11	144*	-93	99	103	97
Cc1cc(O)c(NC(=O)c2ccc(Br)o2)cc1C	1.4	-71	89	12	161*	52	151*	115	95
COc1cccc(-c2cc(C(F)(F)F)c3c(N)c(C#N)sc3n2)c1	1.1	-66	103	-4	153*	-1	134*	97	101
Cc1nn(-c2cc(Cl)ccc2Cl)c(C)c1C(=O)O	0.97	8	95	4	100	-10	nt	nt	nt
O=C(O)CCC(C(=O)O)n1c(O)c(C2=c3ccccc3=NC2=O)sc1=S (stereo not drawn)	1.2	-46	105	-4	145*	-2	138*	105	97
Cn1c(/N=C/c2cccs2)nc2ccccc21	0.59	-55	99	1	147*	-2	122	98	94
O=C(CSc1ccc(-c2cccc([N+](=O)[O-])c2)nn1)N1CCCC1	1.1	10	108	-13	96	17	nt	nt	nt
